How the values were obtained:
Globisporangium ultimum [1] = test: Antifungal activity against logarithmic phase of Pythium ultimum ATCC 58812 assessed as growth inhibition at 10 ug/ml measured at 5 days post-drug treatment; type: functional; settings: ATCC 58812, 120 h, read-out: GI
How it was run: (§1)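 Log-phase mycelium (from 10 mm stationary-phase disks grown on cellophane over PDA, pH 5.6, 26 ± 1 °C) moved to PDA with compound added from DMSO stock at 45 °C. Final concentrations were 10, 50 or 100 µg mL^-1, with 0.1% DMSO in test and control media. Colony diameter was read daily for 5 days, in triplicate, as % of untreated control.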

Globisporangium ultimum [2] = test: Antifungal activity against logarithmic phase of Pythium ultimum Trow ATCC 58812 assessed as growth inhibition measured at 5 days post-drug treatment; type: functional, organism-based; settings: ATCC 58812, 120 h
How it was run: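 Log-phase mycelium grown on cellophane over PDA (pH 5.6, 26 ± 1 °C) moved to PDA containing compound at 10, 50 and 100 µg mL^-1 final, with 0.1% DMSO in test and control media. Colony diameter was measured daily for 5 days, in triplicate, relative to untreated controls. IC50 came from curves of activity (%) versus log inhibitor concentration.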

Pyricularia grisea [3] = test: microbe, parasite or virus in culture; type: functional; settings: ATCC 64413, 120 h, read-out: GI
Botrytis cinerea [4] = test: Antifungal activity against logarithmic phase of Botryotinia fuckeliana ATCC 48339 assessed as growth inhibition at 100 ug/ml measured at 5 days post-drug treatment; type: functional; settings: ATCC 48339, 120 h, read-out: GI; how it was run: as §1
Globisporangium ultimum [5] = test: Antifungal activity against logarithmic phase of Pythium ultimum ATCC 58812 assessed as growth inhibition at 100 ug/ml measured at 5 days post-drug treatment; type: functional; settings: ATCC 58812, 120 h, read-out: GI; how it was run: as §1
Botrytis cinerea [6] = test: Antifungal activity against logarithmic phase of Botryotinia fuckeliana ATCC 48339 assessed as growth inhibition at 10 ug/ml measured at 5 days post-drug treatment; type: functional; settings: ATCC 48339, 120 h, read-out: GI; how it was run: as §1
Pyricularia grisea [7] = test: microbe, parasite or virus in culture; type: functional; settings: ATCC 64413, 120 h, read-out: GI; remark: listed apart in the source
Botrytis cinerea [8] = test: Antifungal activity against logarithmic phase of Botryotinia fuckeliana ATCC 48339 assessed as growth inhibition at 50 ug/ml measured at 5 days post-drug treatment; type: functional; settings: ATCC 48339, 120 h, read-out: GI; how it was run: as §1
Pyricularia grisea [9] = test: microbe, parasite or virus in culture; type: functional; settings: ATCC 64413, 120 h, read-out: GI; remark: listed apart in the source
Globisporangium ultimum [10] = test: Antifungal activity against logarithmic phase of Pythium ultimum ATCC 58812 assessed as growth inhibition at 50 ug/ml measured at 5 days post-drug treatment; type: functional; settings: ATCC 58812, 120 h, read-out: GI; how it was run: as §1

SMILES	inhibition of growth at 10 µg/mL (Globisporangium ultimum [1])	IC50 (Globisporangium ultimum [2])	inhibition of growth at 10 µg/mL (Pyricularia grisea [3])	inhibition of growth at 100 µg/mL (Botrytis cinerea [4])	inhibition of growth at 100 µg/mL (Globisporangium ultimum [5])	inhibition of growth at 10 µg/mL (Botrytis cinerea [6])	inhibition of growth at 100 µg/mL (Pyricularia grisea [7])	inhibition of growth at 50 µg/mL (Botrytis cinerea [8])	inhibition of growth at 50 µg/mL (Pyricularia grisea [9])	inhibition of growth at 50 µg/mL (Globisporangium ultimum [10])
Cc1c(C(=O)O)c(C(=O)NC(C)(C)C)nn1-c1ccccc1	12.1%	79 µM	0.6%	60.5%	83.4%	39.5%	13.9%	43.1%	3.8%	82.3%
Cc1onc(C(=O)NC2CC2)c1C(=O)O	46%	–	–	–	53.5%	3.8%	8.97%	–	2.3%	46.6%
COC(=O)c1c(C(=O)NC2CC2)nn(C)c1C	4.8%	–	–	3.2%	7.7%	–	3.4%	4%	–	4.3%
O=c1c2cn[nH]c2[nH]c(=S)n1-c1cccc(C(F)(F)F)c1	17.2%	–	–	7.2%	57.8%	0.5%	4.1%	1%	1.4%	34.5%
CCCCNC(=S)Nc1[nH]ncc1C(=O)OCC	–	–	–	32.4%	10.4%	4.7%	10%	15.1%	8.6%	–
Cc1c(C(=O)O)c(C(=O)NC(C)(C)C)nn1-c1c(Cl)cc(C(F)(F)F)cc1Cl	1.9%	–	–	27.5%	54.7%	17.3%	24.4%	22.6%	20.6%	37.9%
O=c1c2cn[nH]c2[nH]c(=S)n1Cc1ccccc1	44.1%	66 µM	0.5%	31.9%	78%	13.5%	44.4%	23.4%	23.4%	64.6%
Cc1onc(C(=O)NC(C)(C)C)c1C(=O)O	9.7%	–	–	18.2%	40.2%	4.3%	–	13.3%	–	15.8%
CCOC(=O)c1cn[nH]c1NC(=S)Nc1ccc(Br)cc1	–	–	16.1%	16.3%	3.1%	–	27.2%	–	27.1%	2%
O=c1c2cn[nH]c2[nH]c(=S)n1-c1cccc(Cl)c1	2.2%	–	–	27.3%	10.8%	–	5%	8.5%	1%	4.1%
Cc1[nH]nc(C(=O)NC2CC2)c1C(=O)O	3.2%	–	3.6%	19.2%	39.9%	–	9%	10.6%	5.9%	32.9%
COC(=O)N(OC)c1ccccc1COc1ccn(-c2ccc(Cl)cc2)n1 [PYRACLOSTROBIN]	100%	< 10 µM	–	–	100%	–	–	–	–	100%
O=c1c2cn[nH]c2[nH]c(=S)n1-c1ccc([N+](=O)[O-])cc1	4.6%	–	–	2.1%	13.7%	–	–	–	–	8.7%
CCOC(=O)c1cn[nH]c1NC(=S)NCc1ccccc1	3.7%	–	15.8%	32%	38.3%	0%	41.4%	26%	35.6%	34.6%
CCOC(=O)c1cn[nH]c1NC(=S)Nc1ccc([N+](=O)[O-])cc1	27.2%	–	13%	37.9%	63.4%	13.2%	17.7%	33%	15.6%	36%
CCOC(=O)c1c[nH]nc1N=C(S)Nc1ccc(Cl)cc1	38%	–	21.4%	46.2%	61.5%	–	36.7%	21%	33.6%	52.9%
Cc1c(C(=O)O)c(C(=O)NC2CC2)nn1C	–	–	–	19.8%	11.4%	3%	8.6%	9.9%	4.3%	6.6%
CCOC(=O)c1cn[nH]c1NC(=S)NC1CCCCC1	44.4%	–	29.8%	–	63.9%	–	36%	–	26.7%	59%
COC(=O)c1c(C(=O)O)nn(C)c1C	–	–	–	3.3%	–	–	8.4%	–	–	–
CCNC(=S)Nc1[nH]ncc1C(=O)OCC	–	–	13.8%	–	20%	–	28.9%	–	18.1%	–
O=c1c2cn[nH]c2[nH]c(=S)n1-c1ccc(Cl)cc1	1.7%	–	–	31.7%	37.8%	–	–	–	–	12.2%
O=c1c2cn[nH]c2[nH]c(=S)n1-c1ccc(Br)cc1	–	–	–	–	61.8%	–	20%	–	18%	22.5%
Cc1c(C(=O)O)c(C(=O)NC(C)(C)C)nn1C	–	–	0.9%	61.9%	41.3%	–	5.8%	9.6%	4.1%	12.5%
CCn1c(=S)[nH]c2[nH]ncc2c1=O	–	–	–	–	–	–	4.1%	–	3.6%	–

Reference: ChEMBL document CHEMBL3045616, “Synthetic pyrazole derivatives as growth inhibitors of some phytopathogenic fungi” (J Agric Food Chem, 2007)
